Data published in ChEMBL document CHEMBL1909633, “Pseudoguaianolides and guaianolides from Inula hupehensis as potential anti-inflammatory agents” (J Nat Prod, 2011).

Assays:
RAW264.7 [1] = test: Antiinflammatory action in mouse RAW264.7 cells assessed as inhibition of LPS-induced nitric oxide production treated 30 mins before LPS challenge measured after 24 hrs by griess reaction; type: functional, cell-based
Procedure, shortened: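 RAW264.7 macrophages seeded at 2 × 10^5 cells/well, pretreated 30 min with samples over 0.1–50.0 μM, then stimulated with LPS 1 μg/mL for 24 h. NO quantified as nitrite in culture supernatant using Griess reagent; IC50 derived.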

RAW264.7 [2] = test: Cytotoxicity against mouse RAW264.7 cells after 24 hrs by MTT assay; type: cell-based; details: raw264.7, 24 h
Procedure, shortened: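 RAW264.7 macrophages, cultured and treated alongside the LPS (1 μg/mL, 24 h) NO assay with sample pretreatment of 30 min; viability read by MTT reduction.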

SMILES | IC50 (RAW264.7 [1]) [µM] | Activity (RAW264.7 [2])
C=C1C(=O)O[C@H]2C=C(C)[C@H]3CC[C@](C)(O)[C@@H]3C[C@H]12 | 6.3 | Non-toxic
C=C1C(=O)O[C@H]2[C@H]1[C@@H](O)C[C@@H](C)[C@@H]1C=CC(=O)[C@]12C | 3.5 | Non-toxic
C[C@@H]1C[C@@H]2OC(=O)[C@@H](C)[C@H]2[C@H](O)[C@]2(C)C(=O)C=C[C@@H]12 | 10.5 | Non-toxic
C=C1C(=O)O[C@H]2C[C@@H](COC(C)=O)[C@@H]3CCC(=O)[C@@]3(C)C[C@H]12 | 6.6 | Non-toxic
C=C1C(=O)O[C@H]2C[C@@H](C)[C@@H]3[C@H](OC)CC(=O)[C@@]3(C)[C@@H](O)[C@H]12 | 5.1 | Non-toxic
C=C1C(=O)O[C@H]2C[C@@H](C)[C@@H]3[C@H](OCC)CC(=O)[C@@]3(C)[C@@H](O)[C@H]12 | 3.8 | Non-toxic
C=C1C(=O)O[C@H]2C[C@@H](C)[C@@H]3[C@H](OC)CC(=O)[C@@]3(C)[C@@H](OC(C)=O)[C@H]12 | 2.2 | Non-toxic
C=C1C(=O)O[C@H]2C[C@@H](C)[C@@H]3[C@@H](OC)CC(=O)[C@@]3(C)[C@@H](OC(C)=O)[C@H]12 | 1.5 | Non-toxic
C[C@@H]1C[C@@H]2OC(=O)[C@H](C)[C@H]2[C@H](O)[C@]2(C)C(=O)CC[C@@H]12 | 19.8 | Non-toxic
C=C1C(=O)O[C@H]2C=C(C)[C@@H]3[C@@H]([C@@H](O)[C@H]12)[C@](C)(O)C[C@@H]3OC(C)=O | 9.2 | Non-toxic
C=C1C(=O)O[C@H]2C[C@@H](C)[C@@H]3C=CC(=O)[C@@]3(C)[C@@H](O)[C@H]12 | 1.1 | Non-toxic
C=C1C(=O)O[C@H]2C=C(C)[C@H]3CC[C@@](C)(O)[C@@H]3[C@@H](OC(C)=O)[C@H]12 | 17.1 | Non-toxic
C=C1C[C@H]2OC(=O)C(=C)[C@H]2C[C@@H]2[C@@H]1CC[C@@]2(C)O | 8 | Non-toxic
C=C1C(=O)O[C@H]2C[C@@H](C)[C@@H]3C=CC(=O)[C@@]3(C)C[C@H]12 [AROMATICIN] | 8.2 | Non-toxic
C=C1C(=O)O[C@H]2C[C@@H](C)[C@@H]3C=CC(=O)[C@@]3(C)[C@@H](OC(C)=O)[C@H]12 [BIGELOVIN] | 0.9 | Non-toxic
C=C1C(=O)O[C@@H]2C[C@H](C)[C@@H]3[C@@H](O)CC(=O)[C@@]3(C)C[C@H]12 [BURRODIN] | 9.5 | Non-toxic
C=C1C(=O)O[C@H]2C[C@@H](C)[C@@H]3CCC(=O)[C@@]3(C)[C@@H](O)[C@H]12 [CARPESIOLIN] | 8.4 | Non-toxic
C=C1C(=O)O[C@@H]2C[C@H](C)[C@@H]3CCC(=O)[C@@]3(C)C[C@H]12 [CONFERTIN] | 9.8 | Non-toxic
C=C1C(=O)O[C@H]2C[C@@H](C)[C@@H]3CCC(=O)[C@@]3(C)[C@@H](OC(C)=O)[C@H]12 [ERGOLIDE] | 3.9 | Non-toxic
C=C1C(=O)O[C@H]2C[C@@H](C)[C@@H]3CCC(=O)[C@@]3(C)C[C@H]12 [GRAVEOLIDE] | 9.2 | Non-toxic
C=C1C(=O)O[C@H]2C[C@@](C)(O)C3=CC[C@](C)(O)[C@@H]3C[C@H]12 [GUAIANOLIDE] | 26.8 | Non-toxic
C=C1C(=O)O[C@@H]2CC(C)=C3[C@@H](OC(C)=O)C[C@@](C)(O)[C@@H]3C[C@H]12 [INUCHINENOLIDE B] | 9.9 | Non-toxic
C=C1C(=O)O[C@H]2C[C@H](C)[C@@H]3C(OC(C)=O)CC(OC(C)=O)[C@@]3(C)[C@@H](O)[C@H]12 (some centres undefined) [INUCHINENOLIDE C] | 0.6 | Non-toxic
C=C1C(=O)O[C@H]2CC(=C)[C@H]3CC[C@@](C)(O)[C@@H]3C[C@H]12 [INUVISCOLIDE] | 21.9 | Non-toxic
N=C(N)NN [PIMAGEDINE] | 7.9 | 
